Positions count from the first letter of the chain named. Numbers in names are those of the source. Entries after “also recorded” stand apart in the source; their conditions may differ. Where no end group is shown, it is not given here. MBP = maltose binding protein (fused N-terminally to the peptide)
T1: IKKα(10-667) EE homodimer (Homo sapiens, UniProt O15111, S176E/S180E)
T1 sequence (O15111 10-667 S176E/S180E): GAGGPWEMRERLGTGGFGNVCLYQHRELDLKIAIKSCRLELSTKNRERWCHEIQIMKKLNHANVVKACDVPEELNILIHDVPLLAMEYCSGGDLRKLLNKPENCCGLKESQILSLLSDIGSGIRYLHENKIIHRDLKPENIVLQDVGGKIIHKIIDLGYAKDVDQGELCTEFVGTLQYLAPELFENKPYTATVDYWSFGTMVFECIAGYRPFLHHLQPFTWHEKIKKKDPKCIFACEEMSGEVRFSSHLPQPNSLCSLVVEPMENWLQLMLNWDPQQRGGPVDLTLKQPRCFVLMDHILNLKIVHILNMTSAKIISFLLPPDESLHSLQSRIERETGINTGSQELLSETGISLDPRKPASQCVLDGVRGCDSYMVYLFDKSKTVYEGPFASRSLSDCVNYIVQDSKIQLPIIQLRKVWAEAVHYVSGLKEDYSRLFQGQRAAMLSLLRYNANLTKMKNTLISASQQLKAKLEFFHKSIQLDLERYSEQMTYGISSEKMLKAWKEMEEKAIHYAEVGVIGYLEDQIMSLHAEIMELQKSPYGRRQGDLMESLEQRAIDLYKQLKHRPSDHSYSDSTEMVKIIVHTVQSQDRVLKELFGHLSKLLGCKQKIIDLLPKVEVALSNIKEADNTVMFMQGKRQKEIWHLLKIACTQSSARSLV

T2: 6xHis-IKKβ(1-669) EE (human, UniProt O14920 1-669, S177E | S181E)
T2 sequence (looked up): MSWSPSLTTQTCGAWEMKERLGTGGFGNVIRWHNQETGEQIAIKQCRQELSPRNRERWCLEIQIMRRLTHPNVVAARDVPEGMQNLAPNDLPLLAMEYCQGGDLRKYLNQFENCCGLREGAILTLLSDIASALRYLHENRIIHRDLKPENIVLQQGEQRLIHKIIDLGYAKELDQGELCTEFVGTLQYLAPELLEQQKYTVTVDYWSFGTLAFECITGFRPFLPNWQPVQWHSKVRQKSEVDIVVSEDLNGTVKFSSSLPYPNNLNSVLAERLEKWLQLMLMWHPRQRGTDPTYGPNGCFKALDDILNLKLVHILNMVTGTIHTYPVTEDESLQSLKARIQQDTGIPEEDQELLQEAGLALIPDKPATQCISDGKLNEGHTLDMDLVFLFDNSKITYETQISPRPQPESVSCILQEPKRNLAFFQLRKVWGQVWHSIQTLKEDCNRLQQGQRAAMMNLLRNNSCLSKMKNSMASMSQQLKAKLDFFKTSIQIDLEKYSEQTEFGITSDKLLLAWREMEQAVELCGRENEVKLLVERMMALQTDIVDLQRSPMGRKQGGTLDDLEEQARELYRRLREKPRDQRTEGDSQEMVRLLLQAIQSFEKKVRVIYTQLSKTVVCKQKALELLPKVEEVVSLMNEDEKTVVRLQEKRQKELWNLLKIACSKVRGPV

T3: IKKα(10-667) EE, 6xHis tag removed (UniProt O15111 10-667, S176E | S180E)
T3 sequence (looked up): T1 sequence (O15111 10-667 S176E/S180E)

B1: C308L/R314K IκBα pep (synthetic) (peptide)
peptide: EFTEDELPYDDLVFGGQKLTL-NH2
B2: MBP-IκBα full length (natural protein, human, UniProt P25963 1-317, looked up)
chain: MFQAAERPQEWAMEGPRDGLKKERLLDDRHDSGLDSMKDEEYEQMVKELQEIRLEPQEVPRGSEPWKQQLTEDGDSFLHLAIIHEEKALTMEVIRQVKGDLAFLNFQNNLQQTPLHLAVITNQPEIAEALLGAGCDPELRDFRGNTPLHLACEQGCLASVGVLTQSCTTPHLHSILKATNYNGHTCLHLASIHGYLGIVELLVSLGADVNAQEPCNGRTALHLAVDLQNPDLVSLLLKCGADVNRVTYQGYSPYQLTWGRPSTRIQQQLGQLTLENLQMLPESEDEESYDTESEFTEFTEDELPYDDCVFGGQRLTL
B3: IkBa C308F (protein, UniProt P25963 1-317, looked up, variant C308F)
NF-kappa-B inhibitor alpha: B2 chain with C308F
B4: MBP-IκBα pep(s) C308L (peptide, UniProt P25963 301-317, looked up)
chain: DELPYDDLVFGGQRLTL
B5: MBP-IκBα(73-317) (domain or fragment, human, UniProt P25963 73-317, looked up)
chain: DGDSFLHLAIIHEEKALTMEVIRQVKGDLAFLNFQNNLQQTPLHLAVITNQPEIAEALLGAGCDPELRDFRGNTPLHLACEQGCLASVGVLTQSCTTPHLHSILKATNYNGHTCLHLASIHGYLGIVELLVSLGADVNAQEPCNGRTALHLAVDLQNPDLVSLLLKCGADVNRVTYQGYSPYQLTWGRPSTRIQQQLGQLTLENLQMLPESEDEESYDTESEFTEFTEDELPYDDCVFGGQRLTL
B6: MBP-IκBα pep(s) C308F (peptide, UniProt P25963 301-317, looked up)
chain: DELPYDDFVFGGQRLTL
B7: IKKβ(1-669) EE, 6xHis tag removed (enzyme, human, UniProt O14920 1-669, looked up)
chain: T2 sequence (looked up)
B8: p100 pep (synthetic, residues 8-29 of p100) (peptide)
peptide: GLDGIIEYDDFKLNSSIVEPKE
B9: IκBα pep (synthetic, residues 297-317 of IκBα) (peptide)
peptide: EFTEDELPYDDCVFGGQRLTL
B10: C308L IκBα pep (synthetic) (peptide)
peptide: EFTEDELPYDDLVFGGQRLTL-NH2

How the values were obtained:
[1] = tested on: IKKα/β heterodimer (6xHis-IKKβ(1-669) EE, Strep-IKKα(10-667) EE); experiment: MBP-pulldown with purified IKKα/β heterodimer; type: binding; conditions: MBP-IκBα pep(s) vs MBP negative control, Coomassie
Procedure, shortened: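 Heterodimer co-expressed in Sf21 insect cells, purified on Strep-Tactin then Ni-NTA, pre-incubated with 1 mM ATP, MgCl2, β-glycerophosphate, NaF and orthovanadate for 1 h on ice, then gel-filtered in Tris pH 8.0 buffer. MBP-fusion baits expressed in E. coli BL21(DE3), captured on amylose resin. Binding in 20 mM Tris pH 8.0, 150 mM NaCl, 2 mM DTT. Bound proteins Coomassie-stained.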

[2] = biological target: T1, IKKα(10-667) EE homodimer; experiment: ITC of synthetic YDDΦxΦ peptides with IKKα homodimer; type: binding; conditions: for ITC binding to IKKα, in words: 25 °C, titration of the IKKα homodimer with synthetic peptide
Procedure, shortened: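 IKKα(10-667) EE was expressed in Sf21 insect cells and purified by Ni-NTA affinity. It was then dialyzed overnight at 4 °C against ITC buffer (20 mM HEPES pH 8.0, 150 mM NaCl, 1 mM TCEP), which was used for all titrations unless otherwise stated.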

[3] = biological target: T2, 6xHis-IKKβ(1-669) EE; experiment: cross-linking
[4] = biological target: T2, 6xHis-IKKβ(1-669) EE; experiment: pull-down
[5] = tested on: MEF cells KO for IκBα, IκBβ, IκBε; experiment: In cellulo degradation of retro-transduced IκBα proteins after TNFα; type: cell-based, mouse; conditions: retro-transduced IκBα constructs, TNFα 20 ng/ml, compared with wt IκBα
Procedure, shortened: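 Retroviruses came from Phoenix-eco cells (5 × 10^6) transfected with 6 μg pBABE-IκBα plasmid; empty vector was the control. Medium was changed at 6 h and the virus-containing medium collected at 48 h, filtered, and used to infect the MEFs.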

[6] = biological target: T2, 6xHis-IKKβ(1-669) EE; experiment: pull-down; remark: listed apart in the source
[7] = biological target: the molecule itself; experiment: crystal structure
[8] = biological target: T3, IKKα(10-667) EE, 6xHis tag removed; experiment: ITC
[9] = biological target: B7; experiment: ITC

Molecule: IκBα pep(s): 17 amino acid peptide, residues 301-317 of IκBα, fused to MBP ({MBP}-DELPYDDCVFGGQRLTL)
- binding of the IKKα/β heterodimer in MBP-pulldown, in words [1]: specifically binds

Molecule: LSSANSLYDDIECFLMELEQPA [IRF7 pep]
- ITC binding to IKKα, in words [2]: too weak to allow for accurate thermodynamic analysis; also recorded: binds with weak affinity to IKKα

Molecule: EFTEDELPYDDLVFGGQRLTL-NH2 [IκBα pep C308L]
- Kd [2]: 0.42 µM

Molecule: EFTEDELPpYDDLVFGGQRLTL [pY-IκBα pep]
- ITC binding to IKKα, in words [2]: too weak to allow for accurate thermodynamic analysis; also recorded: absence of interaction

Molecule: B1
- binding result [3]: binds

Molecule: B2
- binding result [4]: binds

Molecule: B3
- IκBα degradation after TNFα stimulation, in words [5]: slightly faster compared to that of the wt IκBα protein

Molecule: B4
- binding result [6]: binds

Molecule: B5
- binding result [6]: binds

Molecule: B6
- binding result [6]: binds

Molecule: B7
- binding result [7]: binds

Molecule: B8
- Kd [8]: ~12 µM
- dH [8]: ~-13.4 kcal/mol
- stoichiometry N [8]: 0.6

Molecule: B9
- Kd [9]: 40 µM
- dH [9]: -16.3 kcal/mol
- stoichiometry N [9]: 0.63
- Kd [8]: 7.7 µM
- dH [8]: -14.2 kcal/mol
- stoichiometry N [8]: 0.63

Molecule: B10
- Kd [9]: 2.4 µM
- dH [9]: -11.5 kcal/mol
- stoichiometry N [9]: 0.66

Source: publication PMC11371828 (Nature Communications, 2024)
